According to ChEMBL document CHEMBL5252669, “Semisynthetic blasticidin S ester derivatives show enhanced antibiotic activity” (RSC Med Chem, 2023):
Values after ≈ are worked out from the molar mass of the structure shown. Active and inactive are the calls of the source. The calls are words filed in the database; no cut-off is given here.

Legend:
Candida albicans [1] = assay: Antifungal activity against Candida albicans assessed as zone of inhibition incubated for 18 hrs by spot on lawn assay; assay type: functional, organism-based
Method in brief: (§1)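 Overnight LB cultures diluted to OD600 0.01 in 0.7% LB top agar, overlaid on 1.5% LB agar; 5 mg mL−1 aqueous compound spotted at 35, 25, 10 and 5 μg with 1:1 water/methanol vehicle spot; 37 °C, 18 h; inhibition zone diameter measured by ruler.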

Enterococcus [2] = assay: Antibacterial activity against vancomycin-resistant Enterococcus assessed as zone of inhibition incubated for 18 hrs by spot on lawn assay; assay type: functional, organism-based
Method in brief: (§2)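 Spot-on-lawn assay. Plates of 1.5% agar in LB were overlaid with 0.7% LB agar seeded with overnight culture at 0.01 OD600. Aqueous 5 mg mL−1 solutions were spotted at 35, 25, 10 and 5 μg, with a 1:1 water/methanol vehicle spot. After 18 h at 37 °C, inhibition zone diameters were measured with a ruler.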

Enterococcus faecalis [3] = assay: Antibacterial activity against Enterococcus faecalis ATCC 29212 assessed as zone of inhibition incubated for 18 hrs by spot on lawn assay; assay type: functional, organism-based; method in brief: as §1
Staphylococcus aureus [4] = assay: Antibacterial activity against methicillin resistant Staphylococcus aureus assessed as zone of inhibition incubated for 18 hrs by spot on lawn assay; assay type: functional, organism-based; method in brief: as §2
Staphylococcus aureus [5] = assay: Antibacterial activity against NorA deleted Staphylococcus aureus assessed as zone of inhibition incubated for 18 hrs by spot on lawn assay; assay type: functional, organism-based; method in brief: as §1
Staphylococcus aureus [6] = assay: Antibacterial activity against Staphylococcus aureus assessed as zone of inhibition incubated for 18 hrs by spot on lawn assay; assay type: functional, organism-based; method in brief: as §1
[7] = Cytotoxicity against human MRC5 cells incubated for 24 hrs by MTS assay; assay type: toxicity, cell-based
Method in brief: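 MRC-5 lung fibroblasts seeded 5000 per well; medium replaced with compound 16–192 μg mL−1 or matching 1:1 methanol:water vehicle; 24 h, then MTS 3–4 h; absorbance 490 nm; viability relative to untreated cells, normalized to vehicle; CC50 from two independent assays in duplicate, mean ± SD.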

Staphylococcus aureus [8] = assay: Antibacterial activity against NorA deleted Staphylococcus aureus incubated for 16 hrs by broth microdilution method; assay type: functional, organism-based; settings: for IC50: 16 h; for MIC: time 16 hrs
Method in brief: (§3)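 Cation-adjusted Mueller-Hinton broth microdilution. Overnight cultures from single colonies were diluted to OD600 0.004. Final compound range was 256–2 μg mL−1 in 1:1 methanol/water vehicle, with doxycycline and vehicle controls. Plates were incubated 16 h at 37 °C. OD600 was normalized to controls, and MIC was the lowest concentration inhibiting >90% growth. Two biological replicates in duplicate; reported as a range.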

Staphylococcus aureus [9] = assay: Antibacterial activity against wild type Staphylococcus aureus 8810 incubated for 16 hrs by broth microdilution method; assay type: functional, organism-based; settings: for IC50: Staphylococcus aureus, 8810, 16 h; for MIC: Staphylococcus aureus, 8810, time 16 hrs; method in brief: as §3
Staphylococcus aureus [10] = assay: Antibacterial activity against methicillin resistant Staphylococcus aureus ATCC 43300 incubated for 16 hrs by broth microdilution method; assay type: functional, organism-based; settings: for IC50: ATCC 43300, 16 h; for MIC: ATCC 43300, time 16 hrs; method in brief: as §3
Klebsiella pneumoniae = assay: Antibacterial activity against Klebsiella pneumoniae ATCC 29665 incubated for 16 hrs by broth microdilution method; assay type: functional, organism-based; settings: for IC50: ATCC 29665, 16 h; for MIC: ATCC 29665, time 16 hrs
Pseudomonas aeruginosa = assay: Antibacterial activity against MexAB-OprM deleted Pseudomonas aeruginosa incubated for 16 hrs by broth microdilution method; assay type: functional, organism-based; settings: for IC50: 16 h; for MIC: time 16 hrs
Acinetobacter baumannii = assay: Antibacterial activity against Acinetobacter baumannii ATCC 17978 incubated for 16 hrs by broth microdilution method; assay type: functional, organism-based; settings: for IC50: ATCC 17978, 16 h; for MIC: ATCC 17978, time 16 hrs
Candida albicans [11] = assay: Antifungal activity against Candida albicans incubated for 16 hrs by broth microdilution method; assay type: functional
Saccharomyces cerevisiae = assay: Antifungal activity against Saccharomyces cerevisiae incubated for 16 hrs by broth microdilution method; assay type: functional
[12] = Selectivity index, ratio of CC50 for human MRC5 cells to IC50 for NorA deleted Staphylococcus aureus; assay type: toxicity; settings: read-out: Ratio CC50/IC50
[13] = Selectivity index, ratio of CC50 for human MRC5 cells to IC50 for Staphylococcus aureus; assay type: toxicity; settings: read-out: Ratio CC50/IC50
[14] = Selectivity index, ratio of CC50 for human MRC5 cells to IC50 for methicillin resistant Staphylococcus aureus; assay type: toxicity; settings: read-out: Ratio CC50/IC50
[15] = Selectivity index, ratio of CC50 for human MRC5 cells to IC50 for Enterococcus faecalis ATCC 29212; assay type: toxicity; settings: read-out: Ratio CC50/IC50
[16] = Selectivity index, ratio of CC50 for human MRC5 cells to IC50 for vancomycin-resistant Enterococcus; assay type: toxicity; settings: read-out: Ratio CC50/IC50
[17] = Selectivity index, ratio of CC50 for human MRC5 cells to IC50 for Klebsiella pneumoniae ATCC 29665; assay type: toxicity; settings: read-out: Ratio CC50/IC50
[18] = Selectivity index, ratio of CC50 for human MRC5 cells to IC50 for MexAB-OprM deleted Pseudomonas aeruginosa; assay type: toxicity; settings: read-out: Ratio CC50/IC50
[19] = Selectivity index, ratio of CC50 for human MRC5 cells to IC50 for Acinetobacter baumannii ATCC 17978; assay type: toxicity; settings: read-out: Ratio CC50/IC50
Enterococcus faecalis [20] = assay: Antibacterial activity against Enterococcus faecalis ATCC 29212 incubated for 20 hrs by broth microdilution method; settings: ATCC 29212, 20 h
Enterococcus [21] = assay: Antibacterial activity against vancomycin-resistant Enterococcus incubated for 20 hrs by broth microdilution method

Row | Structure (SMILES) | CC50 at 24 h [7] [µg/mL] | IC50 (Staphylococcus aureus [8]) [µg/mL] | MIC (Staphylococcus aureus [8]) [µg/mL] | IC50 (Staphylococcus aureus [9]) [µg/mL] | MIC (Staphylococcus aureus [9]) [µg/mL] | IC50 (Staphylococcus aureus [10]) [µg/mL] | MIC (Staphylococcus aureus [10]) [µg/mL] | IC50 (Klebsiella pneumoniae) [µg/mL] | MIC (Klebsiella pneumoniae) [µg/mL] | IC50 (Pseudomonas aeruginosa) [µg/mL] | MIC (Pseudomonas aeruginosa) [µg/mL] | IC50 (Acinetobacter baumannii) [µg/mL] | MIC (Acinetobacter baumannii) [µg/mL] | MIC (Candida albicans [11]) [µg/mL] | MIC (Saccharomyces cerevisiae) [µg/mL] | selectivity ratio [12] | selectivity ratio [13] | selectivity ratio [14] | selectivity ratio [15] | selectivity ratio [16] | other results
1 | CCCOC(=O)[C@H]1O[C@@H](n2ccc(N)nc2=O)C=C[C@@H]1NC(=O)C[C@@H](N)CCN(C)C(=N)N | 10.2 (≈ 22 µM) | 20.6 (≈ 44.3 µM) | 32 (≈ 68.9 µM) | 14.5 (≈ 31.2 µM) | 32 (≈ 68.9 µM) | 15.8 (≈ 34 µM) | 32 (≈ 68.9 µM) | 60.1 (≈ 129 µM) | 128 (≈ 276 µM) | 61.6 (≈ 133 µM) | > 128 | 42.3 (≈ 91.1 µM) | 128 (≈ 276 µM) | > 256 | 32 (≈ 68.9 µM) | 0.5 | 0.7 | 0.6 | 1 | 0.4 | Activity (Candida albicans [1]): inactive; Activity (Enterococcus [2]): Active; Activity (Enterococcus faecalis [3]): Active; Activity (Staphylococcus aureus [4]): Active; Activity (Staphylococcus aureus [5]): Active; Activity (Staphylococcus aureus [6]): Active; selectivity ratio [17]: 0.2; selectivity ratio [18]: 0.2; selectivity ratio [19]: 0.2; IC50 (Enterococcus faecalis [20]): 10.5 µg/mL (≈ 22.6 µM); MIC (Enterococcus faecalis [20]): 16 µg/mL (≈ 34.4 µM); IC50 (Enterococcus [21]): 23.6 µg/mL (≈ 50.8 µM); MIC (Enterococcus [21]): 128 µg/mL (≈ 276 µM)
2 | CCCCCCOC(=O)[C@H]1O[C@@H](n2ccc(N)nc2=O)C=C[C@@H]1NC(=O)C[C@@H](N)CCN(C)C(=N)N | 18.4 (≈ 36.3 µM) | 18 (≈ 35.5 µM) | 32 (≈ 63.2 µM) | 27.1 (≈ 53.5 µM) | 64 (≈ 126 µM) | 43.2 (≈ 85.3 µM) | 128 (≈ 253 µM) | 67.1 (≈ 132 µM) | 128 (≈ 253 µM) | 77.2 (≈ 152 µM) | > 128 | 52.4 (≈ 103 µM) | 128 (≈ 253 µM) | > 32 | 16 (≈ 31.6 µM) | 1 | 0.7 | 0.4 | 1.6 | 0.1 | selectivity ratio [17]: 0.3; selectivity ratio [18]: 0.2; selectivity ratio [19]: 0.3; IC50 (Enterococcus faecalis [20]): 11.4 µg/mL (≈ 22.5 µM); MIC (Enterococcus faecalis [20]): 16 µg/mL (≈ 31.6 µM); IC50 (Enterococcus [21]): 140 µg/mL (≈ 276 µM); MIC (Enterococcus [21]): 256 µg/mL (≈ 505 µM)
3 | CN(CC[C@H](N)CC(=O)N[C@H]1C=C[C@H](n2ccc(N)nc2=O)O[C@@H]1C(=O)OCCc1ccccc1)C(=N)N | 18.5 (≈ 35.1 µM) | 27.3 (≈ 51.8 µM) | 64 (≈ 122 µM) | 18.1 (≈ 34.4 µM) | 64 (≈ 122 µM) | 16.1 (≈ 30.6 µM) | 32 (≈ 60.8 µM) | 57.1 (≈ 108 µM) | > 128 | 76.9 (≈ 146 µM) | > 128 | 113 (≈ 215 µM) | > 128 | > 128 | 64 (≈ 122 µM) | 0.7 | 1 | 1.2 | 2.7 | 1.4 | Activity (Candida albicans [1]): inactive; Activity (Enterococcus [2]): Active; Activity (Enterococcus faecalis [3]): Active; Activity (Staphylococcus aureus [4]): Active; Activity (Staphylococcus aureus [5]): Active; Activity (Staphylococcus aureus [6]): Active; selectivity ratio [17]: 0.3; selectivity ratio [18]: 0.2; selectivity ratio [19]: 0.2; IC50 (Enterococcus faecalis [20]): 6.9 µg/mL (≈ 13.1 µM); MIC (Enterococcus faecalis [20]): 8 µg/mL (≈ 15.2 µM); IC50 (Enterococcus [21]): 13.8 µg/mL (≈ 26.2 µM); MIC (Enterococcus [21]): 32 µg/mL (≈ 60.8 µM)
4 | CN(CC[C@H](N)CC(=O)N[C@H]1C=C[C@H](n2ccc(N)nc2=O)O[C@@H]1C(=O)OCc1ccccc1)C(=N)N | 17.4 (≈ 33.9 µM) | 46.6 (≈ 90.9 µM) | 128 (≈ 250 µM) | 33 (≈ 64.4 µM) | 128 (≈ 250 µM) | 23.3 (≈ 45.5 µM) | 32 (≈ 62.4 µM) | 58.8 (≈ 115 µM) | > 128 | 89.3 (≈ 174 µM) | > 128 | 85.1 (≈ 166 µM) | > 128 | > 128 | 128 (≈ 250 µM) | 0.4 | 0.5 | 0.7 | 1.2 | < 0.3 | selectivity ratio [17]: 0.3; selectivity ratio [18]: 0.2; selectivity ratio [19]: 0.2; IC50 (Enterococcus faecalis [20]): 14.6 µg/mL (≈ 28.5 µM); MIC (Enterococcus faecalis [20]): 16 µg/mL (≈ 31.2 µM); IC50 (Enterococcus [21]): > 64 µg/mL; MIC (Enterococcus [21]): 128 µg/mL (≈ 250 µM)
5 | CN(CC[C@H](N)CC(=O)N[C@H]1C=C[C@H](n2ccc(N)nc2=O)O[C@@H]1C(=O)O)C(=N)N.Cl | 16.1 | > 256 | > 256 | 77 | 128 | 79.7 | 128 | 74.8 | 128 | 73 | 128 | 70.4 | 128 | 64 | 16 | < 0.1 | 0.2 | 0.2 | 0.3 | < 0.1 | Activity (Candida albicans [1]): Active; selectivity ratio [17]: 0.2; selectivity ratio [18]: 0.2; selectivity ratio [19]: 0.2; IC50 (Enterococcus faecalis [20]): 52.5 µg/mL; MIC (Enterococcus faecalis [20]): 128 µg/mL; IC50 (Enterococcus [21]): > 256 µg/mL; MIC (Enterococcus [21]): > 256 µg/mL
